Reference: ChEMBL document CHEMBL4138201, “Synthesis and biological evaluation of sulfur-containing shikonin oxime derivatives as potential antineoplastic agents” (Eur J Med Chem, 2018)

Columns and labels:
HCT-15 = assay: Cytotoxicity against human HCT15 cells after 48 hrs by MTT assay; assay type: functional, cell-based; conditions: HCT-15, 48 h
In short: (§1)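 MTT colorimetric assay. Shikonin and 5-fluorouracil served as reference agents. IC₅₀ obtained by linear regression of each compound's concentration–response curve.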

Bel-7402 = assay: Cytotoxicity against human Bel7402 cells after 48 hrs by MTT assay; assay type: functional, cell-based; conditions: Bel-7402, 48 h; in short: as §1
[1] = Cytotoxicity against human HSF cells after 48 hrs by MTT assay; assay type: cell-based; in short: as §1
MCF7 = assay: Cytotoxicity against human MCF7 cells after 48 hrs by MTT assay; assay type: functional, cell-based; conditions: MCF7, 48 h; in short: as §1
MGC-803 = assay: Cytotoxicity against human MGC803 cells after 48 hrs by MTT assay; assay type: functional, cell-based; conditions: MGC-803, 48 h; in short: as §1

Row | Compound | IC50 (HCT-15) | IC50 (Bel-7402) | IC50 [1] | IC50 (MCF7) | IC50 (MGC-803)
1 | COc1ccc(C(=O)S[C@H](CC=C(C)C)c2cc(OC)c3c(c2OC)/C(=N/O)C=C/C3=N\O)cc1OC | 0.84 µM | 1.16 µM | > 50 µM | 19.5 µM | 1.57 µM
2 | COc1cc([C@H](CC=C(C)C)SC(=O)c2ccccc2)c(OC)c2c1/C(=N/O)C=C/C2=N\O | 0.59 µM | 1.48 µM | > 50 µM | 18.1 µM | 1.26 µM
3 | COc1cc(C(CC=C(C)C)SC(C)=O)c(OC)c2c1/C(=N/O)C=C/C2=N\O (stereo not given) | 1.22 µM | 3.65 µM | > 50 µM | 23.5 µM | 2.49 µM
4 | COc1cc(C(CC=C(C)C)SC(=O)c2ccc(NC(=O)OC(C)(C)C)cc2)c(OC)c2c1/C(=N/O)C=C/C2=N\O (stereo not given) | 3.39 µM | 9.17 µM | > 50 µM | 32.4 µM | 6.56 µM
5 | CCCCCCSC(CC=C(C)C)c1cc(OC)c2c(c1OC)/C(=N/O)C=C/C2=N\O (stereo not given) | 3.46 µM | 11.7 µM | > 50 µM | 34.6 µM | 6.73 µM
6 | CCSC(CC=C(C)C)c1cc(OC)c2c(c1OC)/C(=N/O)C=C/C2=N\O (stereo not given) | 7.15 µM | 20.1 µM | > 50 µM | 44.2 µM | 12.5 µM
7 | CCC(=O)SC(CC=C(C)C)c1cc(OC)c2c(c1OC)/C(=N/O)C=C/C2=N\O (stereo not given) | 1.35 µM | 2.73 µM | > 50 µM | 26.1 µM | 3.06 µM
8 | CCCCCCCCCCSC(CC=C(C)C)c1cc(OC)c2c(c1OC)/C(=N/O)C=C/C2=N\O (stereo not given) | 7.43 µM | 25.4 µM | > 50 µM | 48.3 µM | 19.2 µM
9 | COc1cc([C@@H](CC=C(C)C)SC(=O)c2ccccc2)c(OC)c2c1/C(=N/O)C=C/C2=N\O | 1.06 µM | 2.97 µM | > 50 µM | 25.5 µM | 2.67 µM
10 | O=c1[nH]cc(F)c(=O)[nH]1 [FLUOROURACIL] | 7.53 µM | 20.9 µM | > 50 µM | 29 µM | > 50 µM
11 | COc1cc(C(CC=C(C)C)SCC=C(C)C)c(OC)c2c1/C(=N/O)C=C/C2=N\O (stereo not given) | 3.8 µM | 12.6 µM | > 50 µM | 33.7 µM | 7.05 µM
12 | CCCCCC(=O)SC(CC=C(C)C)c1cc(OC)c2c(c1OC)/C(=N/O)C=C/C2=N\O (stereo not given) | 7.21 µM | 22.4 µM | > 50 µM | 45.7 µM | 16.9 µM
13 | COc1cc(C(CC=C(C)C)SC(=O)c2ccccc2F)c(OC)c2c1/C(=N/O)C=C/C2=N\O (stereo not given) | 0.62 µM | 1.34 µM | > 50 µM | 23 µM | 1.52 µM
14 | COc1cc([C@H](CC=C(C)C)SCCC(C)C)c(OC)c2c1/C(=N/O)C=C/C2=N\O | 0.92 µM | 4.85 µM | > 50 µM | 26.3 µM | 3.12 µM
15 | COc1ccccc1C(=O)SC(CC=C(C)C)c1cc(OC)c2c(c1OC)/C(=N/O)C=C/C2=N\O (stereo not given) | 0.89 µM | 1.06 µM | > 50 µM | 19.8 µM | 1.37 µM
16 | CC(C)=CC[C@@H](O)C1=CC(=O)c2c(O)ccc(O)c2C1=O [SHIKONIN] | 0.86 µM | 1.24 µM | 1.25 µM | 2.4 µM | 1.51 µM
17 | COc1cc(C(CC=C(C)C)SC(=O)c2cccnc2)c(OC)c2c1/C(=N/O)C=C/C2=N\O (stereo not given) | 3.45 µM | 10.2 µM | > 50 µM | 37.5 µM | 7.56 µM
18 | COc1cc(C(CC=C(C)C)SC(=O)CC(C)C)c(OC)c2c1/C(=N/O)C=C/C2=N\O (stereo not given) | 0.59 µM | 1.65 µM | > 50 µM | 16.3 µM | 1.49 µM
19 | COc1cc(C(=O)S[C@H](CC=C(C)C)c2cc(OC)c3c(c2OC)/C(=N/O)C=C/C3=N\O)cc(OC)c1OC | 0.57 µM | 0.97 µM | > 50 µM | 12.8 µM | 1.18 µM
20 | COc1cc(C(CC=C(C)C)SC(=O)c2cccc(Cl)c2)c(OC)c2c1/C(=N/O)C=C/C2=N\O (stereo not given) | 2.64 µM | 12.1 µM | > 50 µM | 42.9 µM | 8.73 µM
21 | COc1cc(C(=O)S[C@@H](CC=C(C)C)c2cc(OC)c3c(c2OC)/C(=N/O)C=C/C3=N\O)cc(OC)c1OC | 0.34 µM | 0.63 µM | > 50 µM | 11.8 µM | 0.97 µM
22 | CCCCCCCCSC(CC=C(C)C)c1cc(OC)c2c(c1OC)/C(=N/O)C=C/C2=N\O (stereo not given) | 1.25 µM | 6.37 µM | > 50 µM | 25.7 µM | 2.29 µM

Row | Compound | IC50 (HCT-15) | IC50 (Bel-7402) | IC50 [1] | IC50 (MCF7) | IC50 (MGC-803)
23 | COc1cc(C(CC=C(C)C)SC(=O)c2ccccc2Cl)c(OC)c2c1/C(=N/O)C=C/C2=N\O (stereo not given) | 0.53 µM | 0.87 µM | > 50 µM | 19.2 µM | 1.69 µM
24 | COc1cc(C(CC=C(C)C)SC(=O)c2ccccc2)c(OC)c2c1/C(=N/O)C=C/C2=N\O (stereo not given) | 0.63 µM | 1.2 µM | > 50 µM | 17.4 µM | 1.28 µM
25 | COc1cc(C(CC=C(C)C)SC(=O)C=C(C)C)c(OC)c2c1/C(=N/O)C=C/C2=N\O (stereo not given) | 1.56 µM | 4.53 µM | > 50 µM | 29.9 µM | 3.96 µM
26 | CCCCCCCCCCCCSC(CC=C(C)C)c1cc(OC)c2c(c1OC)/C(=N/O)C=C/C2=N\O (stereo not given) | 14.7 µM | 34.3 µM | > 50 µM | > 50 µM | 31.6 µM
27 | COc1cc(C(CC=C(C)C)SC(=O)c2cccs2)c(OC)c2c1/C(=N/O)C=C/C2=N\O (stereo not given) | 1.36 µM | 3.04 µM | > 50 µM | 23.8 µM | 2.75 µM
28 | COc1cc(C(CC=C(C)C)SC(=O)c2ccc([N+](=O)[O-])cc2)c(OC)c2c1/C(=N/O)C=C/C2=N\O (stereo not given) | 5.09 µM | 12.6 µM | > 50 µM | 44.7 µM | 9.3 µM
29 | COc1cc(C(CC=C(C)C)SC(=O)c2ccc(F)cc2)c(OC)c2c1/C(=N/O)C=C/C2=N\O (stereo not given) | 0.7 µM | 0.89 µM | > 50 µM | 20.5 µM | 1.28 µM
30 | COc1cccc(C(=O)SC(CC=C(C)C)c2cc(OC)c3c(c2OC)/C(=N/O)C=C/C3=N\O)c1 (stereo not given) | 1.67 µM | 5.54 µM | > 50 µM | 35.2 µM | 4.25 µM
31 | COc1cc(C(CC=C(C)C)SC/C=C(\C)CC/C=C(\C)CCC=C(C)C)c(OC)c2c1/C(=N/O)C=C/C2=N\O (stereo not given) | 5.96 µM | 14.7 µM | > 50 µM | 37.4 µM | 9.98 µM
32 | COc1cc(C(CC=C(C)C)SC(=O)c2ccc(C(F)(F)F)cc2)c(OC)c2c1/C(=N/O)C=C/C2=N\O (stereo not given) | 2.75 µM | 7.12 µM | > 50 µM | 30.5 µM | 5.97 µM
33 | CCCCCCCSC(CC=C(C)C)c1cc(OC)c2c(c1OC)/C(=N/O)C=C/C2=N\O (stereo not given) | 1.97 µM | 8.15 µM | > 50 µM | 30.6 µM | 5.51 µM
34 | COc1cc(C(CC=C(C)C)SC(=O)c2ccco2)c(OC)c2c1/C(=N/O)C=C/C2=N\O (stereo not given) | 1.98 µM | 7.3 µM | > 50 µM | 28.3 µM | 5.01 µM
35 | COc1cc([C@@H](CC=C(C)C)SCCC(C)C)c(OC)c2c1/C(=N/O)C=C/C2=N\O | 1.94 µM | 8.95 µM | > 50 µM | 39.4 µM | 5.87 µM
36 | COc1cc(C(CC=C(C)C)SC(=O)c2ccncc2)c(OC)c2c1/C(=N/O)C=C/C2=N\O (stereo not given) | 7.32 µM | 26.8 µM | > 50 µM | > 50 µM | 19.4 µM
37 | COc1cc(C(CC=C(C)C)SC(=O)c2cccc(F)c2)c(OC)c2c1/C(=N/O)C=C/C2=N\O (stereo not given) | 2.71 µM | 8.9 µM | > 50 µM | 38.9 µM | 6.47 µM
38 | COc1ccc(C(=O)S[C@@H](CC=C(C)C)c2cc(OC)c3c(c2OC)/C(=N/O)C=C/C3=N\O)cc1OC | 0.38 µM | 0.85 µM | > 50 µM | 15.2 µM | 1.12 µM
39 | COc1cc(C(CC=C(C)C)SC(=O)c2ccc(C)cc2)c(OC)c2c1/C(=N/O)C=C/C2=N\O (stereo not given) | 0.47 µM | 0.72 µM | > 50 µM | 15.8 µM | 0.92 µM
40 | CCCCCCCCCSC(CC=C(C)C)c1cc(OC)c2c(c1OC)/C(=N/O)C=C/C2=N\O (stereo not given) | 4.09 µM | 13.8 µM | > 50 µM | 37.8 µM | 9.86 µM
41 | COc1cc(C(CC=C(C)C)SC(=O)c2ccc(N)cc2)c(OC)c2c1/C(=N/O)C=C/C2=N\O (stereo not given) | 1.68 µM | 1.26 µM | > 50 µM | 19.4 µM | 2.45 µM
42 | COc1cc(C(CC=C(C)C)SC(=O)c2ccc(Cl)cc2)c(OC)c2c1/C(=N/O)C=C/C2=N\O (stereo not given) | 0.82 µM | 1.16 µM | > 50 µM | 20.4 µM | 1.45 µM
43 | CCCCSC(CC=C(C)C)c1cc(OC)c2c(c1OC)/C(=N/O)C=C/C2=N\O (stereo not given) | 4.37 µM | 12.6 µM | > 50 µM | 36 µM | 9.32 µM
